Assay results as given in ChEMBL document CHEMBL1125138, “1,3-Dialkyl-3-acyltriazenes, a novel class of antineoplastic alkylating agents” (J Med Chem, 1990).

Tests used:
SK-MEL-5 = assay: Evaluated for the inhibitory concentration required to cause growth inhibition of SK-MEL-5 melanoma cell line using the MTT Cytotoxicity Assay; assay type: functional, cell-based; conditions: Homo sapiens
Procedure, shortened: (§1)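 MTT microculture tetrazolium growth assay on human cell lines and normal fibroblasts. Cells seeded at 1000 cells/well, with compound added 24 h after plating. Cultures then incubated a further 6 days at 37 °C before MTT read-out of growth versus untreated cells.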

CCD 19Lu = assay: Evaluated for the inhibitory concentration required to cause growth inhibition of CCD-19Lu fibroblasts cell line using the MTT Cytotoxicity Assay; assay type: functional, cell-based; conditions: Homo sapiens; procedure, shortened: as §1
OVCAR-4 = assay: Evaluated for the inhibitory concentration required to cause growth inhibition of OVCAR-4 ovarian cell line using the MTT Cytotoxicity Assay; assay type: functional, cell-based; conditions: Homo sapiens; procedure, shortened: as §1
DOD-1 = assay: Evaluated for the inhibitory concentration required to cause growth inhibition of DOD-1 breast cell line using the MTT Cytotoxicity Assay; assay type: functional, cell-based; conditions: Homo sapiens; procedure, shortened: as §1
MCF7 = assay: Evaluated for the inhibitory concentration required to cause growth inhibition of MCF-7 breast cell line using the MTT Cytotoxicity Assay; assay type: functional, cell-based; conditions: Homo sapiens; procedure, shortened: as §1
OVCAR-3 = assay: Evaluated for the inhibitory concentration required to cause growth inhibition of OVCAR-3 ovarian cell line using the MTT Cytotoxicity Assay; assay type: functional, cell-based; conditions: Homo sapiens; procedure, shortened: as §1
NCI-H23 = assay: Evaluated for the inhibitory concentration required to cause growth inhibition of H23 cell line of lung using the Microculture Tetrazolium (MTT) Cytotoxicity Assay; assay type: functional, cell-based; conditions: Homo sapiens; procedure, shortened: as §1
P388 [1] = assay: Evaluated in vivo for antineoplastic activity against P388 murine leukemia tumor […] after administering intra peritoneal injection at a dose of 13.12 mg/kg; assay type: functional, Mus musculus
Procedure, shortened: (§2)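 P388 leukemia-bearing mice, run through the NCI Developmental Therapeutics Program. Compound given ip once daily on 5 consecutive days. Activity read out as % T/C.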

LOX IMVI = assay: Evaluated for the inhibitory concentration required to cause growth inhibition of LOX melanoma cell line using the MTT Cytotoxicity Assay; assay type: functional, cell-based; conditions: Homo sapiens; procedure, shortened: as §1
U-251 = assay: Evaluated for the inhibitory concentration required to cause growth inhibition of U251 cell line of central nervous system (CNS) using the MTT Cytotoxicity Assay; assay type: functional, cell-based; conditions: Homo sapiens
Procedure, shortened: (§3)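 MTT cell-growth assay in human cell lines: cells harvested and seeded at 1000 cells/well in 96-well plates. Compound added after 24 h, then cultures incubated a further 6 days at 37 °C. Growth measured with and without agent.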

TE-671 = assay: Evaluated for the inhibitory concentration required to cause growth inhibition of TE-671 cell line of central nervous system (CNS)using the MTT Cytotoxicity Assay; assay type: functional, cell-based; conditions: Homo sapiens; procedure, shortened: as §1
NCI-H322M = assay: Evaluated for the inhibitory concentration required to cause growth inhibition of H322M cell line of lung using the Microculture Tetrazolium (MTT) Cytotoxicity Assay; assay type: functional, cell-based; conditions: Homo sapiens; procedure, shortened: as §1
A549 = assay: Evaluated for the inhibitory concentration required to cause growth inhibition of A549Rem- cell line of lung using the MTT Cytotoxicity Assay; assay type: functional, cell-based; conditions: Homo sapiens; procedure, shortened: as §1
[2] = tested on: MAR BEL fibroblasts cell line; assay: Evaluated for the inhibitory concentration required to cause growth inhibition of MAR BEL fibroblasts cell line using the MTT Cytotoxicity Assay; assay type: functional, cell-based; conditions: Homo sapiens; procedure, shortened: as §1
A498 = assay: Evaluated for the inhibitory concentration required to cause growth inhibition of A498Rem- renal cell line using the MTT Cytotoxicity Assay; assay type: functional, cell-based; conditions: Homo sapiens; procedure, shortened: as §1
NCI-H460 = assay: Evaluated for the inhibitory concentration required to cause growth inhibition of H460 cell line of lung using the Microculture Tetrazolium (MTT) Cytotoxicity Assay; assay type: functional, cell-based; conditions: Homo sapiens; procedure, shortened: as §1
NCI-H522 (Homo sapiens) = assay: Evaluated for the inhibitory concentration required to cause growth inhibition of H522 cell line of lung using the Microculture Tetrazolium (MTT) Cytotoxicity Assay
NCI-H125 = assay: Evaluated for the inhibitory concentration required to cause growth inhibition of H125 cell line of lung using the Microculture Tetrazolium (MTT) Cytotoxicity Assay; assay type: functional, cell-based; conditions: Homo sapiens; procedure, shortened: as §1
A704 = assay: Evaluated for the inhibitory concentration required to cause growth inhibition of A704Rem- renal cell line using the MTT Cytotoxicity Assay; assay type: functional, cell-based; conditions: Homo sapiens; procedure, shortened: as §1
HOS-TE85 = assay: Evaluated for the inhibitory concentration required to cause growth inhibition of TE85Mer+ sarcoma cell line using the MTT Cytotoxicity Assay; assay type: functional, cell-based; conditions: Homo sapiens; procedure, shortened: as §1
RPMI-7951 = assay: Evaluated for the inhibitory concentration required to cause growth inhibition of RPMI7951 melanoma cell line using the MTT Cytotoxicity Assay; assay type: functional, cell-based; conditions: Homo sapiens; procedure, shortened: as §1
A673 = assay: Evaluated for the inhibitory concentration required to cause growth inhibition of A673Mer+ sarcoma cell line using the MTT Cytotoxicity Assay; assay type: functional, cell-based; conditions: Homo sapiens; procedure, shortened: as §1
A-427 = assay: Evaluated for the inhibitory concentration required to cause growth inhibition of A427Mer- cell line of lung using the MTT Cytotoxicity Assay; assay type: functional, cell-based; conditions: Homo sapiens; procedure, shortened: as §1
NCI-H358 = assay: Evaluated for the inhibitory concentration required to cause growth inhibition of H358M cell line of lung using the Microculture Tetrazolium (MTT) Cytotoxicity Assay; assay type: functional, cell-based; conditions: Homo sapiens; procedure, shortened: as §1
WiDr = assay: Evaluated for the inhibitory concentration required to cause growth inhibition of WiDR colon cell line using the MTT Cytotoxicity Assay; assay type: functional, cell-based; conditions: Homo sapiens; procedure, shortened: as §3
P388 [3] = assay: Evaluated in vivo for antineoplastic activity against P388 murine leukemia tumor […] after administering intra peritoneal injection at a dose of 52.5 mg/kg; assay type: functional, Mus musculus; procedure, shortened: as §2
Malme-3M = assay: Evaluated for the inhibitory concentration required to cause growth inhibition of MALME-3M melanoma cell line using the MTT Cytotoxicity Assay; assay type: functional, cell-based; conditions: Homo sapiens; procedure, shortened: as §1
P388 [4] = assay: Evaluated in vivo for antineoplastic activity against P388 murine leukemia tumor […] after administering intra peritoneal injection at a dose of 26.25 mg/kg; assay type: functional, Mus musculus; procedure, shortened: as §2
NCI/ADR-RES = assay: Evaluated for the inhibitory concentration required to cause growth inhibition of MCF-7ADR breast cell line using the MTT Cytotoxicity Assay; assay type: functional, cell-based; conditions: Homo sapiens; procedure, shortened: as §1
A 172 = assay: Evaluated for the inhibitory concentration required to cause growth inhibition of A172Mer- cell line of central nervous system (CNS) using the MTT Cytotoxicity Assay; assay type: functional, cell-based; conditions: Homo sapiens; procedure, shortened: as §1

CC(=O)N(C)/N=N\CCCl
IC50 (SK-MEL-5): 15 µM
IC50 (CCD 19Lu): 60 µM
IC50 (OVCAR-4): 18 µM
IC50 (DOD-1): 26 µM
IC50 (MCF7): 15 µM
IC50 (OVCAR-3): 25 µM
IC50 (NCI-H23): 20 µM
T/C (P388 [1]): 157%
IC50 (LOX IMVI): 8 µM
IC50 (U-251): 18 µM
IC50 (TE-671): 50 µM
IC50 (NCI-H322M): 32 µM
IC50 (A549): 26 µM
IC50 [2]: 44 µM
IC50 (A498): 18 µM
IC50 (NCI-H460): 60 µM
IC50 (NCI-H522 (Homo sapiens)): 18 µM
IC50 (NCI-H125): 42 µM
IC50 (A704): 26 µM
IC50 (HOS-TE85): 18 µM
IC50 (RPMI-7951): 17 µM
IC50 (A673): 35 µM
IC50 (A-427): 12 µM
IC50 (NCI-H358): 60 µM
IC50 (WiDr): 15 µM
T/C (P388 [3]): 257%
IC50 (Malme-3M): 25 µM
T/C (P388 [4]): 217%
IC50 (NCI/ADR-RES): 24 µM
IC50 (A 172): 20 µM

O=NN(CCCl)C(=O)NCCCl [CARMUSTINE]
IC50 (SK-MEL-5): 27 µM
IC50 (CCD 19Lu): 300 µM
IC50 (OVCAR-4): 18 µM
IC50 (DOD-1): 37 µM
IC50 (MCF7): 4.5 µM
IC50 (OVCAR-3): 15 µM
IC50 (NCI-H23): 5 µM
IC50 (LOX IMVI): 7 µM
IC50 (U-251): 15 µM
IC50 (TE-671): 25 µM
IC50 (NCI-H322M): 60 µM
IC50 (A549): 90 µM
IC50 (A498): 110 µM
IC50 (NCI-H460): 80 µM
IC50 (NCI-H522 (Homo sapiens)): 20 µM
IC50 (NCI-H125): 9 µM
IC50 (A704): 125 µM
IC50 (A-427): 8 µM
IC50 (NCI-H358): 98 µM
IC50 (Malme-3M): 20 µM
IC50 (NCI/ADR-RES): 20 µM
IC50 (A 172): 18 µM
